STAT3 inh: IL-6 driven STAT3 reporter inhibitors, primary screen, U3A cells, luciferase, luminescence, MLSCN library; IL-6 STAT3-luciferase reporter; host cell line lacks STAT1; inhibition, % at 5.5 µM; 190,000 compounds, 0.89% hits;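 active = inhibition above the mean inhibition across all screened compounds plus 3 SD, cut at about 44% in these data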;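 note: 0% = DMSO only wells and 100% = 100 µM nifuroxazide control wells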
STAT1 blocker: STAT1 signaling inhibitors, primary screen, cell-based, HTS, luciferase reporter | AID 920, 2007 | 200,000 compounds, 0.35% hits | NIH 3T3 STAT1-luciferase reporter, IFN-gamma, luminescence | inhibition, % at 5.5 µM;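 active = inhibition above a set limit, the mean inhibition across all tested compounds plus 3 SD, cut at about 34% in these data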;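 note: 0% = IFN-gamma with DMSO and 100% = IFN-gamma with 300 µM nifuroxazide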
STAT3 activator: IL-6 driven STAT3 reporter potentiators, primary screen, U3A cells, luciferase, luminescence, MLSCN library. activation (% of control), % at 5.6 µM. IL-6 STAT3-luciferase reporter; 100% = signal with IL-6 EC80 alone. AID 871, 2007. 190,000 compounds, 0.91% hits;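 active = activation above the screen-wide mean of compound activation plus 3 SD, cut at about 130% in these data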;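 note: 0% = background luminescence of wells with medium and substrate only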
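Assay system – human STAT1-deficient U3A cells with stable STAT3-luciferase reporter · Also added – IL-6 (33 ng/mL) · Schedule – compound 1 h, then IL-6 6 h at 37 °C · Technique – reporter luminescence signal · Evaluation – % activation versus median of IL-6-stimulated wells · Benchmarks – IL-6-only wells as 100% reference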
PPC-1+TRAIL kill: compounds killing PPC-1 cancer cells with TRAIL present, primary screen, TRAIL potentiator project, ATPLite luminescence, uHTS | PPC-1 cells + TRAIL, ATPLite viability luminescence | cell killing (% activity), % at 4 µM or 5 µM | 220,000 compounds, 0.41% hits | AID 1443, 2008;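 active = cell killing above 50% in the first pass at 4 µM, then a duplicate retest at 5 µM averaging 50% or more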;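 note: plate controls were cells with TRAIL plus DMSO for no effect and medium-only wells lacking cells for full effect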
C8 TRAIL sens: viability loss with TRAIL in NB7+C8 cells, primary screen, TRAIL sensitizer project, cell-based, ATPlite luminescence; inhibition (viability loss, TRAIL sensitization), % at 10 µM; 360,000 compounds, 1% hits;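 active = compounds causing at least 50% loss of cell viability in the single-dose screen, relative to plate controls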
The depositor's hits bear a star; / = no result given. A selection: hits, their analogues and other compounds. The true share with any hit is near 1.8%.

SMILES | STAT3 inh | STAT1 blocker | STAT3 activator | PPC-1+TRAIL kill | C8 TRAIL sens
NC1=NC[C@H](CC2CCCCC2)N1CCc1cc(C(F)(F)F)cc(C(F)(F)F)c1 | / | / | / | 12 | 60*
CCc1ccc(S(=O)(=O)/N=C2\C=C(Nc3ccc(O)cc3)C(=O)c3ccccc32)cc1 | / | / | / | / | 97*
CCc1ccc(CNC(=O)c2ccc(NC(=O)C3=CSCCO3)cc2)cc1 | / | / | / | / | 8
CCOC1=C2CN(S(=O)(=O)c3ccc(C)cc3)C(c3cccc(Cl)c3)CC2N(S(=O)(=O)c2ccc(C)cc2)C(c2ccncc2)C1 (stereo not given) | / | / | / | / | -2
Cc1ccc2cc(C(c3nnnn3C3CCCC3)N(Cc3cccnc3)Cc3ccco3)c(=O)[nH]c2c1 (stereo not given) | 4 | 3 | 100 | 53* | 10
CC(=O)c1c(C)[nH]c(C(=O)Nc2ccccn2)c1C | / | / | / | / | 51*
CCOc1cc(C(=O)O/N=C(\N)c2ccc([N+](=O)[O-])cc2)cc(OCC)c1OCC | 22 | 0 | 86 | -23 | 37
N/C(=N\OC(=O)c1ccc2c(c1)OCO2)c1ccncc1 | / | / | / | 19 | 60*
Cc1ccc(NC2=C(N3CCOCC3)C(=O)c3ccccc3C2=O)cc1 | 9 | -31 | 101 | 4 | 56*
CC(=O)Nc1ccc(CNc2nc3cc(-c4cccc(C(F)(F)F)c4)sc3c(=O)n2C)cc1 | / | / | / | / | 1
CNC(=S)N(CCc1c(C)[nH]c2ccccc12)Cc1cccnc1 | / | / | / | / | 25
Cc1cccc(CSc2ncccc2C(=O)O)c1 | 3 | 6 | 105 | 54* | 3
COc1ccc(-c2nc3c([nH]2)c(=O)n(C)c(=O)n3C)c(OC)c1 | -37 | -2 | 134* | 4 | 6
CC(C)c1ccc2c(c1)CCC1C(C)(CN)CCCC21C (stereo not given) | / | / | / | 39 | 22
Cc1cc(NC(=O)c2ccc3c(c2)OCO3)no1 | 18 | -19 | 88 | 19 | 51*
CCN1CCN(C(c2cccnc2)c2c(NC(=O)c3ccco3)sc(C)c2C)CC1 (stereo not given) | / | / | / | / | 2
NC(=O)c1cccc(-c2ccnc3c2CC(C(=O)Nc2ccc(Cl)cc2)O3)c1 (stereo not given) | / | / | / | / | -16
O=C(C1CC1)N1CCN(S(=O)(=O)c2ccc3c(c2)OCCO3)CC1 | 4 | 5 | 98 | 20 | 0
C=CCN1C=CC(=C/C=C(/C#N)C(=O)OCC)C=C1 | 6 | -82 | 98 | 43 | 49*
CCn1c(SCc2cccc(OC)c2)nc2ccccc2c1=O | / | / | / | / | 25
CCCn1c(NC(=O)c2cccc(S(=O)(=O)N3CCCC3)c2)nc2ccccc21 | 32 | 14 | 77 | 16 | 40
COc1ccc(OCc2n(CC(=O)OC3CC(C)CCC3C(C)C)c3ccccc3[n+]2C)cc1 (stereo not given) | / | / | / | 37 | 33
CCc1nc2ccc(C(=O)N(C)C(C)C)cn2c1N(CC)Cc1cccc(Br)c1 | / | / | / | / | 17
CCOC(=O)c1ccc2nc(Nc3nc4ccc(F)cc4s3)sc2c1 | 73* | 43* | 38 | 30 | 8
C#CCOCCOCCOCCNc1nc(N2CCN(C(=O)CCCCCCCCCCNC(=O)[C@H](CCCCN)n3cc(C[C@@H](C)CC)nn3)CC2)nc(N2CCN(C(=O)CCCCCCCCCCNC(=O)[C@@H]([C@H](C)O)n3cc(C)nn3)CC2)n1 | / | / | / | / | 96*
SMILES | STAT3 inh | STAT1 blocker | STAT3 activator | PPC-1+TRAIL kill | C8 TRAIL sens
CSc1ccc(/C=N/Nc2cccc(C(=O)O)c2)cc1 | 33 | 64* | 79 | -25 | 9
CCC1=NN(C(=O)c2cccc(Br)c2)C(O)(c2ccc(Br)cc2)C1 (stereo not given) | 13 | 5 | 89 | -9 | 49*
Cc1ccc(Sc2c(O)c3ccccc3n(C)c2=O)cc1 | -9 | 0 | 109 | 3 | 0
COc1cccc(CNc2nc3cc(-c4ccc(F)cc4)sc3c(=O)n2C)c1 | / | / | / | / | -1
COc1ccc(N2C(=O)[C@@H]3[C@H](C2=O)[C@H](C(C)=O)N2c4ccccc4C=C[C@@H]32)cc1 | / | / | / | 3 | 1
COc1ccccc1-c1cn(C(C)(C)C)nc1C | 12 | -1 | 94 | 2 | -1
COC1=CC(=O)c2ccccc2C1=O | / | / | / | / | 88*
C[C@H](O)[C@@H]1C(=O)N2CCc3ccc(N4CCN(C)CC4)cc3[C@@H]2C[C@@H]1N(C)C(=O)NC1CCCCC1 | / | / | / | / | 0
CCOc1cc(/C=N\NC(=O)c2ccc(NC(=O)C(C)(C)C)cc2)ccc1OC(=O)c1cccc(C)c1 | 22 | 11 | 86 | 13 | 59*
O=C(Cc1ccc(Cl)cc1)Nc1ccc(Br)cn1 | / | / | / | / | 8
Nc1ccc(Sc2cc(Cl)nc(N)n2)cc1 | -14 | -9 | 117 | -1 | /
Oc1[nH]c(N=C2N=c3ccccc3=N2)c2ccccc12 | / | / | / | 28 | 65*
COC(=O)c1cccc(S(=O)(=O)N2CCCC2)c1 | 2 | 10 | 102 | 8 | -4
C[C@@]12C(=O)N(c3ccc(Br)cc3)C(=O)N1[C@@H]1c3ccccc3OC[C@@H]1[C@H]2c1ccccc1 | / | / | / | / | 22
CC(NC(=O)c1cc(S(=O)(=O)N2CCCC2)ccc1Cl)c1ccccn1 (stereo not given) | / | / | / | / | -4
COC(=O)c1nn(-c2ccc3c(c2)OCO3)cc1O | 19 | -3 | 87 | 19 | 14
O=C(COC(=O)/C=C/c1cccs1)Nc1ccc(Cl)cc1F | / | / | / | / | 11
CCCn1c2c(c(O)c(C(=O)Nc3ccccn3)c1=O)CCCC2 | / | / | / | 6 | /
Cc1[nH]n(-c2nc(-c3ccc(Cl)cc3)cs2)c(=O)c1N=Nc1ccc(O)cc1 | 23 | 19 | 83 | 0 | 80*
CN(C)c1ccc(C(=O)Nc2nc3c(s2)CCCC3)cc1 | 40 | -21 | 71 | 39 | 55*
O=C(CN1CCN(S(=O)(=O)c2ccc(Cl)c(C(F)(F)F)c2)CC1)NC(=O)NC1CCCCC1 | / | / | / | / | -10
O=C(Nc1ccc2c(c1)OCCO2)c1ccc(Br)cc1 | / | / | / | / | 52*
CCOC(=O)C1=C(O)/C(=C/c2cn(CC(=O)NCC3CCCO3)c3ccccc23)SC1=Nc1ccc(C)cc1 (stereo not given) | 3 | -9 | 100 | / | 57*
CN=c1scc(-c2cccs2)n1/N=C/c1ccccc1O | 107* | 47* | 9 | 74* | 94*
C[C@H](CO)N1C[C@H](C)[C@@H](CN(C)C(=O)NC2CCCCC2)Oc2c(NS(=O)(=O)c3ccccc3)cccc2C1=O | / | / | / | / | 50*
SMILES | STAT3 inh | STAT1 blocker | STAT3 activator | PPC-1+TRAIL kill | C8 TRAIL sens
COc1ccc(-c2c[n+]3c(n2-c2ccccc2)CCCCC3)cc1 | 28 | 21 | 75 | 13 | 35
CC(C)c1ccc(/C=N/NC(=O)c2c(Cl)cnn2C)cc1 | 15 | -43 | 90 | 42 | 83*
O=C(Nc1ccc(OCC(F)(F)C(F)F)c(C(F)(F)F)c1)c1ccc(Cl)cc1 | 8 | 0 | 101 | / | 77*
COC(=O)c1cc2c(=O)n3ccccc3nc2n(C(C)C)c1=N | -39 | -4 | 136* | / | /
Oc1ccc(/C=N/NC(=S)Nc2cccnc2)c(O)c1 | 14 | 13 | 90 | 28 | 80*
Cc1cccc(NC(=O)NCCN2CCN(c3ccccc3)CC2)c1C | / | / | / | / | -8
Nc1c(-c2ccccc2)cnc2c(-c3ccccc3)cnn12 | / | / | / | / | 84*
O=C(Nc1ccc(NC(=O)C2CC2)cn1)c1ccccc1 | / | / | / | / | 50*
